Reference: ChEMBL document CHEMBL2177027, “Exploring the directionality of 5-substitutions in a new series of 5-alkylaminopyrazolo[4,3-e]1,2,4-triazolo[1,5-c]pyrimidine as a strategy to design novel human a(3) adenosine receptor antagonists” (J Med Chem, 2012)
pKi: −log10 of the molar value.

Key:
[1] = molecular target: Adenosine receptors; A1 & A3 (Homo sapiens) (UniProt P30542+P0DMS8); test: Selectivity ratio of Ki for human adenosine A1 receptor expressed in CHO cell membrane to Ki for human adenosine A3 receptor expressed in CHO cell membrane; assay type: cell-based
Adenosine receptor A1 = molecular target: T1, Adenosine receptor A1 (Homo sapiens, UniProt P30542); test: Displacement of [3H]CCPA from human adenosine A1 receptor expressed in CHO cell membrane; assay type: cell membranes
T1 sequence (P30542 whole entry): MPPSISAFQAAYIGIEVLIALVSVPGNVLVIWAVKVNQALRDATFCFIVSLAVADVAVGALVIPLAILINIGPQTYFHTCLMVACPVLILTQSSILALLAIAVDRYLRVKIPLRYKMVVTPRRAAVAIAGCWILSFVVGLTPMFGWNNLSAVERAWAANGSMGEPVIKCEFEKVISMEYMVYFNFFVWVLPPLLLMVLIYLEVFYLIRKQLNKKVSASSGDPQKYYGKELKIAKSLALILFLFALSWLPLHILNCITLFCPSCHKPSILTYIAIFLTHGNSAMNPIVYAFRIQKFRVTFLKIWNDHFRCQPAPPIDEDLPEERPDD
Method in brief: (§1)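 CHO cells stably transfected with the human receptor subtype. Membranes were prepared by a 1000g spin to clear fragments and nuclei, then pelleted from the supernatant at 100 000g. Pellet was resuspended in the respective binding buffer, frozen in liquid nitrogen and stored until radioligand competition binding.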

Adenosine receptor A2a = Adenosine receptor A2a (Homo sapiens, UniProt P29274); test: Displacement of [3H]NECA from human adenosine A2A receptor expressed in CHO cell membrane; assay type: cell membranes; method in brief: as §1
Adenosine receptor A2b = molecular target: T2, Adenosine receptor A2b (Homo sapiens, UniProt P29275); test: Antagonist activity at human adenosine A2B receptor expressed in CHO cells assessed as NECA-induced adenylate cyclase activity; assay type: functional, cell-based
T2 sequence (P29275 whole entry): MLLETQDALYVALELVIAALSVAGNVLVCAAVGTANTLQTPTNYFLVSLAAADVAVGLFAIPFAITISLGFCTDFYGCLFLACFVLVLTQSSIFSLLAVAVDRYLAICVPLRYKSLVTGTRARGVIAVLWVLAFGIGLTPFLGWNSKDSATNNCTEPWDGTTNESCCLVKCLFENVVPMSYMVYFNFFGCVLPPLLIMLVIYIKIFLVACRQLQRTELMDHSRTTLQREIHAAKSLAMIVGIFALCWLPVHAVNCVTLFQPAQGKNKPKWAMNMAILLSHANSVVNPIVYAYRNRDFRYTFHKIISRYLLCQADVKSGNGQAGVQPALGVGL
Method in brief: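 Membranes from stably transfected CHO cells made with a single high-speed spin of the homogenate. Incubated 20 min with about 150 000 cpm [α-³²P]ATP in mixture lacking EDTA and NaCl. IC50 taken from concentration-dependent inhibition of NECA-stimulated adenylyl cyclase using Hill equation.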

[2] = Selectivity ratio of Ki for human adenosine A1 receptor expressed in CHO cell membrane to Ki for human adenosine A2A receptor expressed in CHO cell membrane; assay type: cell-based
[3] = Selectivity ratio of Ki for human adenosine A2A receptor expressed in CHO cell membrane to Ki for human adenosine A3 receptor expressed in CHO cell membrane; assay type: cell-based
Adenosine receptor A3 = molecular target: T3, Adenosine receptor A3 (Homo sapiens, UniProt P0DMS8); test: Displacement of [3H]NECA from human adenosine A3 receptor expressed in CHO cell membrane; assay type: cell membranes; method in brief: as §1
T3 sequence (P0DMS8 whole entry): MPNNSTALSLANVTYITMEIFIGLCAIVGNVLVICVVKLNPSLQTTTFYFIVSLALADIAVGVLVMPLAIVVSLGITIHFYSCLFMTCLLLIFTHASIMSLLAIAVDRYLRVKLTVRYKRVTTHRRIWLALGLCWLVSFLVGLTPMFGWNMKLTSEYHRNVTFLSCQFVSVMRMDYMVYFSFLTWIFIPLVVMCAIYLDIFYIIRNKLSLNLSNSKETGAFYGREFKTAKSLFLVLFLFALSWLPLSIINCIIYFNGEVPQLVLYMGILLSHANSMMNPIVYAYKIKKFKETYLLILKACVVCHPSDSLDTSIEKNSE

Adenosine receptor A2a, sequence (P29274 whole entry): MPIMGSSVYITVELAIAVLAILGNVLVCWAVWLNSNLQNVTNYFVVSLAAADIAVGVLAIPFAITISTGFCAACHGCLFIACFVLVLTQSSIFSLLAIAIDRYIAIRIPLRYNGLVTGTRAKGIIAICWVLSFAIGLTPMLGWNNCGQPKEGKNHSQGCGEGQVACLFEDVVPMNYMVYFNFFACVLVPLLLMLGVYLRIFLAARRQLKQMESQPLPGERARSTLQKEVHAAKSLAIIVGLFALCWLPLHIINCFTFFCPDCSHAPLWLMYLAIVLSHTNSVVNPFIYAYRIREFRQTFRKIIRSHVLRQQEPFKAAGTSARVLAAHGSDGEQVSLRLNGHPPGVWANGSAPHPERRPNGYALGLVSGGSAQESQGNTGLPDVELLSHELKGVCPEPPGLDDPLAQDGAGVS

SMILES	Ratio Ki [1]	pKi (Adenosine receptor A1)	pKi (Adenosine receptor A2a)	pKi (Adenosine receptor A2b)	Ratio Ki [2]	Ratio Ki [3]	pKi (Adenosine receptor A3)
Cn1cc2c(nc(NC3CCC3)n3nc(-c4ccco4)nc23)n1	9.6	6.77	7.08	5.95	2.01	4.77	7.75
CCN(CCO)c1nc2nn(C)cc2c2nc(-c3ccco3)nn12	11	4.82	5.19	< 5.00	2.33	4.73	5.87
COc1ccc(CNc2nc3nn(C)cc3c3nc(-c4ccco4)nn23)cc1OC	129	5.57	7.19	< 5.52	42.3	3.04	7.68
CN(Cc1ccccc1)c1nc2nn(C)cc2c2nc(-c3ccco3)nn12	31.4	6.25	5.97	< 5.00	0.52	60	7.74
Cn1cc2c(nc(NC3CCCCC3)n3nc(-c4ccco4)nc23)n1	19.4	6.78	6.63	5.20	0.71	27.2	8.07
Cn1cc2c(nc(NC(CO)CO)n3nc(-c4ccco4)nc23)n1	1.19	6.19	6.22	< 5.00	1.07	1.11	6.27
CC[C@H](C)Nc1nc2nn(C)cc2c2nc(-c3ccco3)nn12	11.7	6.89	6.61	5.59	0.53	22.2	7.96
C[C@H](Nc1nc2nn(C)cc2c2nc(-c3ccco3)nn12)c1ccccc1	1130	6.47	7.26	5.28	6.12	184	9.52
CCC(C)Nc1nc2nn(C)cc2c2nc(-c3ccco3)nn12 (racemic)	25	6.88	6.61	5.41	0.53	47.4	8.28
CCCCCNc1nc2nn(C)cc2c2nc(-c3ccco3)nn12	32.9	6.32	6.77	5.40	2.86	11.5	7.84
Cn1cc2c(nc(NCCc3ccccc3)n3nc(-c4ccco4)nc23)n1	13.9	6.13	7.34	5.55	15.9	0.87	7.28
Cn1cc2c(nc(NC3CCCC3)n3nc(-c4ccco4)nc23)n1	10.4	7.10	6.89	5.58	0.62	16.9	8.11
CNc1nc2nn(C)cc2c2nc(-c3ccco3)nn12	30.4	5.71	6.43	5.68	5.24	5.8	7.20
CCNc1nc2nn(C)cc2c2nc(-c3ccco3)nn12	13.6	6.22	6.68	5.67	2.9	4.68	7.35
CN1CCN(c2nc3nn(C)cc3c3nc(-c4ccco4)nn23)CC1	11.4	4.82	5.11	< 5.00	1.98	5.78	5.88
Cn1cc2c(nc(NCCCCO)n3nc(-c4ccco4)nc23)n1	4.13	5.98	6.60	< 5.00	4.14	1	6.60

SMILES	Ratio Ki [1]	pKi (Adenosine receptor A1)	pKi (Adenosine receptor A2a)	pKi (Adenosine receptor A2b)	Ratio Ki [2]	Ratio Ki [3]	pKi (Adenosine receptor A3)
Cn1cc2c(nc(N3CCOCC3)n3nc(-c4ccco4)nc23)n1	4.71	5.62	5.78	< 5.00	1.45	3.25	6.29
CCCCCC(C)Nc1nc2nn(C)cc2c2nc(-c3ccco3)nn12 (configuration not stated)	28.8	6.61	6.35	5.12	0.56	51.7	8.06
Cn1cc2c(nc(NC3C4CC5CC(C4)CC3C5)n3nc(-c4ccco4)nc23)n1 (configuration not stated)	39.9	6.12	6.07	< 5.00	0.88	45.1	7.73
CCCCCN(CCCCC)c1nc2nn(C)cc2c2nc(-c3ccco3)nn12	4.04	5.48	5.13	< 5.00	0.44	9.09	6.08
CN(c1nc2nn(C)cc2c2nc(-c3ccco3)nn12)C1CCCCC1	31.2	5.99	5.56	< 5.00	0.37	83.5	7.49
COCCNc1nc2nn(C)cc2c2nc(-c3ccco3)nn12	9.76	5.62	6.39	< 5.00	5.9	1.65	6.61
CC[C@@H](C)Nc1nc2nn(C)cc2c2nc(-c3ccco3)nn12	27.8	6.78	6.57	5.32	0.61	45.9	8.23
CCCCCCC(C)Nc1nc2nn(C)cc2c2nc(-c3ccco3)nn12 (configuration not stated)	11.1	6.58	6.15	< 5.00	0.38	29.4	7.62
Cn1cc2c(nc(NCC3CCCCC3)n3nc(-c4ccco4)nc23)n1	17	6.10	6.09	5.02	0.98	17.2	7.33
Cn1cc2c(nc(NCc3ccccc3)n3nc(-c4ccco4)nc23)n1	212	6.28	7.04	5.48	5.79	36.5	8.60
Cn1cc2c(nc(NC(c3ccccc3)c3ccccc3)n3nc(-c4ccco4)nc23)n1	204	6.77	6.05	< 5.00	0.19	1080	9.08
Cn1cc2c(nc(Cl)n3nc(-c4ccco4)nc23)n1	17.9	5.18	4.52	< 5.00	0.22	81.5	6.44
Cn1cc2c(nc(NCCOc3ccccc3)n3nc(-c4ccco4)nc23)n1	16.7	6.19	6.92	5.12	5.34	3.13	7.41
CN(C)c1nc2nn(C)cc2c2nc(-c3ccco3)nn12	12.1	5.32	5.99	< 5.00	4.62	2.61	6.40
Cn1cc2c(nc(NC3CCCCCC3)n3nc(-c4ccco4)nc23)n1	14.5	6.65	6.47	5.18	0.66	21.8	7.81
